Drawing on ChEMBL document CHEMBL1811845, “Modulation of GABAA-receptors by honokiol and derivatives: subtype selectivity and structure-activity relationship” (J Med Chem, 2011), this text covers Activity, EC50 and Smax for one molecule.

Assay [1] concerns Oocyte. Nature of the assay: Modulation of GABA alpha1beta2gamma2s receptor expressed in Xenopus laevis oocytes assessed as potentiation of GABA-induced chloride current at holding potential -70 mV at 10 uM by two-microelectrode voltage clamp technique in presence of 300 nM of Diazepam relative to GABA. The format is cell-based.
Assay [2] has as its target T1, Gamma-aminobutyric acid receptor subunit alpha-3/ beta-2 (Homo sapiens, UniProt P34903+P47870).
T1 sequence (P47870 whole entry): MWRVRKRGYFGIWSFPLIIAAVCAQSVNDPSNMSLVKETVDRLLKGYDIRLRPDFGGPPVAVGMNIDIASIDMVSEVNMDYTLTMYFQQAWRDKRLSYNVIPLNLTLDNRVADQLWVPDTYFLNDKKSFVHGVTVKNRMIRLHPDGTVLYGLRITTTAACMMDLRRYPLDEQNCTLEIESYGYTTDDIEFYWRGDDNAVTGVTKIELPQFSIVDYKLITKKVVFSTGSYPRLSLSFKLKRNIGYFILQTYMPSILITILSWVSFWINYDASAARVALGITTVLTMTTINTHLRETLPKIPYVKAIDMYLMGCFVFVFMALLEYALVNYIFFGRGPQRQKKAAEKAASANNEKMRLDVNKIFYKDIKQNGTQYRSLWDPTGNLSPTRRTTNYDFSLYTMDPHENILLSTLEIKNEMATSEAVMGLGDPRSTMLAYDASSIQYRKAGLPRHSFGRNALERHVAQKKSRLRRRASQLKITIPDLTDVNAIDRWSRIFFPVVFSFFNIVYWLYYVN
T1 sequence (P34903 whole entry): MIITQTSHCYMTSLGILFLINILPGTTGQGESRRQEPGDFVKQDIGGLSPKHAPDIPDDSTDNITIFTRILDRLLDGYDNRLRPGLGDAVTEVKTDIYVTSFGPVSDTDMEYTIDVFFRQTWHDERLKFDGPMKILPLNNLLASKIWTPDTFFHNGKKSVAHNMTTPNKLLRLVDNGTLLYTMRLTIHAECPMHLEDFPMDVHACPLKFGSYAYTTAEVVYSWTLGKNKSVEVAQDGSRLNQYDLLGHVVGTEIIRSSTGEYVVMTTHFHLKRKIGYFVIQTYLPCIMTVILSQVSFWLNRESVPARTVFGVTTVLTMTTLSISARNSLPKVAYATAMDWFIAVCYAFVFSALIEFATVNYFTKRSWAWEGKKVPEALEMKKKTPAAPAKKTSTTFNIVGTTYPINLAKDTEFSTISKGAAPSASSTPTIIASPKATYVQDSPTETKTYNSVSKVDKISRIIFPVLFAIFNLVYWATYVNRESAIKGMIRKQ
Nature of the assay: Modulation of GABA Aalpha3beta2 receptor expressed in Xenopus laevis oocytes assessed as potentiation of GABA-induced chloride current at holding potential -70 mV by two-microelectrode voltage clamp technique. The assay is classed as cell-based, Oocyte. The method in brief:
(§1)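 Stage V–VI Xenopus oocytes, defolliculated with 2 mg/mL collagenase, injected with α(1, 2, 3 or 5) and β2 cRNAs mixed 1:1, then kept at 18 °C in ND96 (pH 7.4). Enhancement = I(GABA+compound)/IGABA − 1. Curves were Hill-fitted for EC50. Bath DMSO was at most 0.3%, matched in controls.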

The subject of assay [3] is Oocyte. Nature of the assay: Modulation of GABA alpha1beta2gamma2s receptor expressed in Xenopus laevis oocytes assessed as potentiation of GABA-induced chloride current at holding potential -70 mV at 10 uM by two-microelectrode voltage clamp technique in presence of 1 uM of flumazenil relative to GABA. The format is cell-based.
Assay [4] deals with Gamma-aminobutyric acid receptor subunit alpha-2/beta-2 (Homo sapiens) (UniProt P47870+P47869). Put plainly: Modulation of GABA Aalpha2beta2 receptor expressed in Xenopus laevis oocytes assessed as potentiation of GABA-induced chloride current at holding potential -70 mV by two-microelectrode voltage clamp technique relative to GABA. The format is cell-based. The settings on record: Oocyte. A digest of the protocol:
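Oocytes were injected with α1, α2, α3 or α5 plus β2 cRNA at a 1:1 ratio and stored at 18 °C in ND96, pH 7.4. Enhancement was (I(GABA+compound)/IGABA)−1, and concentration-response data were Hill-fitted for EC50 and nH. Matched DMSO was ≤0.3%.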

The target in assay [5] is T2, Gamma-aminobutyric acid receptor subunit alpha-2/beta-2 (Homo sapiens, UniProt P47869+P47870).
T2 sequence (P47870 whole entry): T1 sequence (P47870 whole entry)
T2 sequence (P47869 whole entry): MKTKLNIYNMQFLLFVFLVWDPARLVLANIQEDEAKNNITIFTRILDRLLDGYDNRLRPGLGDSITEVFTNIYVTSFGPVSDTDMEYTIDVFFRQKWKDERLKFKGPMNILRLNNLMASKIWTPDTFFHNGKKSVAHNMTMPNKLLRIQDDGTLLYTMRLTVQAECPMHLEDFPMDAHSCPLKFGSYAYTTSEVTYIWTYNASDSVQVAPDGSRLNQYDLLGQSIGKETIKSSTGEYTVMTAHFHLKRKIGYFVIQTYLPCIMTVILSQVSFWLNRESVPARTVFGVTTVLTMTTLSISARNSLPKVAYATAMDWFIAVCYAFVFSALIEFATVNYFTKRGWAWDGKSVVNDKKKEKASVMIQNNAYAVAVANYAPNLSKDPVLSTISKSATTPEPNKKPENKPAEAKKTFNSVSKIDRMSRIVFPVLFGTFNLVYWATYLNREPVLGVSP
Nature of the assay: Modulation of GABA Aalpha2beta2 receptor expressed in Xenopus laevis oocytes assessed as potentiation of GABA-induced chloride current at holding potential -70 mV by two-microelectrode voltage clamp technique. The assay is classed as cell-based, Oocyte. The method in brief: as §1

A short description of assay [6]: Modulation of GABA alpha1beta2gamma2s receptor expressed in Xenopus laevis oocytes assessed as potentiation of GABA-induced chloride current at holding potential -70 mV by two-microelectrode voltage clamp technique. Particulars: Oocyte. The assay is classed as cell-based. A digest of the protocol: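 Oocytes were injected with α1, β2 and γ2s cRNAs mixed 1:1:10 and stored at 18 °C in ND96 (pH 7.4). GABA was applied at a concentration giving 3–7% of maximal current, determined for each oocyte. Enhancement was taken as (I(GABA+compound)/IGABA) − 1. Concentration–response data were fitted to a Hill equation. Control solutions carried equal DMSO, at most 0.3%.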

Assay [7] deals with Oocyte. Nature of the assay: Modulation of GABA alpha1beta2gamma2s receptor expressed in Xenopus laevis oocytes assessed as potentiation of GABA-induced chloride current at holding potential -70 mV at 10 uM by two-microelectrode voltage clamp technique relative to GABA. The format is cell-based.

Regarding `C=CCc1ccc(O)c(-c2ccc(O)c(CC=C)c2)c1` [HONOKIOL], the values for the Activity in the assay with Oocyte [1], in the assay with Oocyte [3] and with Oocyte [7] were 244%, 116% and 101%, respectively. The EC50 (commonly the concentration at which the effect is half-maximal) in assay [2] came out at 52.4 µM; in assay [5], 46.4 µM; in assay [6], 36.2 µM. Further, the Smax in assay [4] was found to be 1130%.
